# Compound activity deposited in PubChem BioAssay by several laboratories.
# Most compounds without a hit are left out; they make up all but 1.7% or so of the library.
# Rpn11 inh = blocks the human proteasome subunit Rpn11; O00487; human 26S proteasome, Ub4-pepOG fluorescence polarization; 20S core pre-blocked with epoxomicin; inhibition, % at 20 µM; 0.59% of 360,000 active;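 active = inhibition at 20 µM, scaled to each plate's controls, above about 33%, limit read from the data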
# UCH37 inh = inhibitors of human deubiquitinating enzyme UCH37 | AID 588478 | 0.33% of 330,000 active | inhibition, % (no concentration beside the values) | Q9Y5K5 | purified proteasome/UCH37, Ub-AMC cleavage fluorescence;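 active = mean inhibition over replicate wells above about 20%, limit read from the data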;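 also: 0% = compound-free wells with enzyme and 100% = wells lacking proteasome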
#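 Schedule: 30 min plus 25 min, room temperature / Material: human UCH37 within purified proteasomes / Technique: AMC fluorescence intensity at 355/460 nm / Buffer or medium: pH 7.4 Tris-HCl (50 mM) with ovalbumin, ATP-MgCl2, DTT / Controls: wells without proteasome as full block, compound-free enzyme plus substrate as uninhibited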
# PLCb3 inh = inhibitors of human phospholipase C beta3 | Q01970 | Purified PLC-beta3, fluorogenic substrate, fluorescence | inhibition, % at 12.2 µM | 0.18% of 370,000 active; in the data active = inhibition above about 11%;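 also: 0% = median of compound wells on plate and 100% = full blocker control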
# PLC-gamma1 inh = PLC-gamma1 (human) inhibition, primary screen | inhibition, % at 12.2 µM | purified PLC-gamma1, fluorogenic substrate, fluorescence | AID 720700 | 0.84% of 370,000 active
# PLCg1 ctr = counter-screen for PLC-beta3 inhibitors: inhibitors of human PLC-gamma1 | inhibition, % at 12.3 µM | 3.1% of 3,300 active | purified PLC-gamma1, fluorogenic substrate, fluorescence | shares compounds with PLC-gamma1 inh | AID 743258
# PLCbeta3 conf = human PLC-beta3 inhibition, confirmation | inhibition, % at 12.3 µM | purified PLC-beta3, fluorogenic substrate fluorescence | shares compounds with PLC-gamma1 inh | 1% of 3,300 active; in the data active = inhibition above about 11%
# Active calls of the source: *; . = no result given; ! = not confirmed by another sample. Rule as the data show it, unless noted: active = inhibition above about 9.5%; inactive = the rest.
SMILES,Rpn11 inh,UCH37 inh,PLCb3 inh,PLC-gamma1 inh,PLCg1 ctr,PLCbeta3 conf
Cc1cccc(OCCC(=O)Nc2ccc(F)c(F)c2)c1,1,-5,0,9.7*,-1,2
COc1ccc(CCNC(=O)c2cccc(Br)c2)cc1OC,-5,1,2,11*,-3,0
CN(C)N=C/C=C1\CCC/C(=C/c2cccs2)C1=O,.,4,.,.,.,.
O=S(=O)(c1cccs1)N1CCC(CO)(Cc2ccc(Cl)cc2)CC1,1,1,0,10*,-1,0
Cc1ccc(OCC(=O)NN=C/C=C/c2ccco2)cc1C,.,8,.,.,.,.
O=C(Nc1ccc(Cl)cc1)c1cccc(NC2=NC3CS(=O)(=O)CC3S2)c1 (stereo not drawn),-6,2,4,12*,-5,-5
Cc1cccc(-n2ccnc2SCC(=O)O)c1C,0,0,-6,0,.,.
O=C1NC2(CCCCC2)C(=O)N1N=Cc1ccccc1Br,.,5,.,.,.,.
CC1CCCCN1C(=O)CSc1nc2ccccc2n1CC(=O)N1CCc2ccccc21 (stereo not drawn),-11,5,7,9.6*,1,1
CC1Oc2ccccc2N(CC(=O)Nc2ccc3c(c2)OCCO3)C1=O (stereo not drawn),-4,2,9,11*,-4,1
O=C(Cc1cccc2ccccc12)NN1C(=O)CSC1=S,22,0,-6,-10,.,.
Cc1[nH]nc(Nc2ccc(C(C)C)cc2)c1[N+](=O)[O-],11,3,-4,11*,-3,-2
CCCNC(=O)c1cc2c(C(F)(F)F)nn(C)c2s1,0,1,1,13*,-5,-1
CCOC(=O)N1CCC(NS(=O)(=O)c2ccc3c(c2)CCN3C(C)=O)CC1,-5,1,6,12*,-7,-4
CC(CCc1ccccc1)=NNC(=O)C(=O)NC(C)c1ccccc1 (stereo not drawn),.,3,.,.,.,.
CCc1ccc(C=NNC(=O)c2nnn(-c3nonc3N)c2CN2CCOCC2)cc1,.,4,.,.,.,.
Cc1ccc(NC(=O)COc2ccc(C=NNC(=O)c3cccnc3)cc2)cc1C,.,-58,.,.,.,.
O=C(CNC(=O)c1ccc(Br)o1)NC12CC3CC(CC(C3)C1)C2,-3,1,4,9.9*,1,4
O=C(CCN1C(=O)C2C3C=CC(C3)C2C1=O)NC1CCCCC1 (stereo not drawn),-2,.,-4,1,.,.
C[C@]1(O)CC(=O)C=C[C@H]1Nc1ccccc1,-4,.,1,17*,-4,-1
CNC(=S)NN=Cc1cc(Br)cc(Br)c1O,.,-68,.,.,.,.
COc1ccc(Cl)cc1NC(=O)c1cccc([N+](=O)[O-])c1O,0,.,6,10.0*,-2,-5
CN(C)C(=O)CCc1nc(-c2ccc(C(C)(C)C)cc2)no1,2,1,5,12*,-8,-1
O=C(CSCc1ccccc1Cl)N1CCN(c2ccccn2)CC1,0,0,1,-3,.,.
CC1CCN(S(=O)(=O)c2ccc3c(c2)N(CC(=O)NCCCN2C(C)CCCC2C)C(=O)CO3)CC1 (stereo not drawn),-2,0,-6,11*,-6,-2
SMILES,Rpn11 inh,UCH37 inh,PLCb3 inh,PLC-gamma1 inh,PLCg1 ctr,PLCbeta3 conf
Cc1n[nH]c(C)c1NC(=O)CN1CCN(S(=O)(=O)c2ccc(C(F)(F)F)cc2)CC1,6,3,-4,10*,5,-1
C=CC[C@@H](CC(=O)N(CCO)Cc1ccccc1)C(=O)N[C@H](COC(=O)[C@@H](CC=C)CC(=O)OC(C)(C)C)Cc1c[nH]c2ccccc12,2,6,9,9.6*,1,-9
CC(=NNC(=O)c1ccc([N+](=O)[O-])c(C)c1)c1ccccc1Cl,.,-1,.,.,.,.
O=C(COc1ccccc1)N=C1SC2CS(=O)(=O)CC2N1c1ccccc1F (stereo not drawn),4,3,-6,-1,.,.
Cc1nn(-c2ccccc2)c(C)c1NC(=O)c1cccs1,-2,1,2,12*,-6,-3
CC1CCC(NC(=O)C(NS(=O)(=O)c2cccc3nsnc23)C(C)C)CC1 (stereo not drawn),1,7,-3,11*,3,2
O=C1CC(c2ccco2)Sc2ccccc2N1 (stereo not drawn),1,3,-2,4,.,.
O=C1CC(N2CCN(c3ccccc3)CC2)C(=O)N1Cc1ccc(Cl)cc1 (stereo not drawn),12,-2,0,10*,-7,-3
C=CC[C@@H](CC(=O)N(CCO)Cc1ccccc1)C(=O)N[C@H](COC(=O)[C@@H](CC=C)Cc1ccc(F)cc1)c1ccccc1,8,0,-1,6,.,.
CCCc1c(C(=O)NN=C/C(C)=C/c2ccccc2)nnn1-c1nonc1N,.,4,.,.,.,.
COc1ccc(C=NNC(=O)c2ccncc2)cc1COc1ccc(NC(C)=O)cc1,.,8,.,.,.,.
COc1cc(CCC(=O)OCC(=O)Nc2cccc(S(=O)(=O)N(C)C)c2)cc(OC)c1OC,-8,1,1,-2,.,.
Cc1ccc(-c2nc3ccsc3c(=O)[nH]2)cc1,-2,-1,6,10*,-3,0
Cc1cc(C=NO)c(C)n1-c1ccncc1,.,-2,.,.,.,.
C=CCC[C@H](Cc1ccc(F)cc1)C(=O)OC[C@H](Cc1c[nH]c2ccccc12)NC(=O)[C@@H](CC=C)CC(=O)N[C@H](CO)Cc1ccccc1,4,3,-3,12*,5,-1
COc1ccc(S(=O)(=O)N(CCc2ccccc2)CC(=O)NC(C)C)cc1,3,3,2,11*,-5,1
CCOc1ccc(-c2c(C(=O)NN=Cc3cccnc3)nnn2-c2nonc2N)cc1,.,4,.,.,.,.
CC1CCCC(C)N1CCCNC(=O)CN1C(=O)COc2ccc(S(=O)(=O)N3CCOCC3)cc21 (stereo not drawn),2,-1,-2,1,.,.
COc1ccc(OC)c(C=NNC(=O)c2c(C)nc3cc(C)ccn23)c1,.,-380,.,.,.,.
CC(CC(=O)N(C(C)C)C(C)C)=NNC(=O)COc1ccc(Cl)cc1Cl,.,5,.,.,.,.
Cc1cc(=O)n2nc(N3CCCC(C(=O)NCc4ccccc4Br)C3)sc2n1 (stereo not drawn),4,3,-7,12*,-3,1
CC(C)(C)c1cc(C(=O)NN=Cc2ccccc2O)n(-c2ccccc2)n1,.,-16,.,.,.,.
COC(=O)[C@]12CCCCC=C1N(Cc1ccc(OC)cc1)C(=O)[C@@H]2CC(=O)N1CCN(C(=O)C2CC2)CC1,.,.,9,12*,-4,-1
O=C(C=NO)Nc1ccc(F)cc1,.,-1,.,.,.,.
Cc1ccc(C(=O)OCC(=O)Nc2ccccc2C(F)(F)F)cc1S(=O)(=O)N1CCOCC1,-2,3,11*,6,-6,-3
SMILES,Rpn11 inh,UCH37 inh,PLCb3 inh,PLC-gamma1 inh,PLCg1 ctr,PLCbeta3 conf
S=C(NCCc1ccccc1)NN=CC1CCCCC1,.,1,.,.,.,.
Cc1cc(C(=O)N2CCN(c3ccc([N+](=O)[O-])cc3)CC2)no1,-4,10,9,9.5*,-4,-3
CCn1c(SCC(=O)NN=Cc2c[nH]c3ccccc23)nnc1-c1ccc(C(C)(C)C)cc1,.,5,.,.,.,.
COCCSc1ccccc1C(=O)Nc1ccncc1,-3,0,1,-1,.,.
COc1ccc(CCNC(=O)c2cccc([N+](=O)[O-])c2)cc1OC,-2,4,-3,1,.,.
Oc1ccccc1C1=NCCNC(C(F)(F)F)=C1,-1,10,2,-1,.,.
